Compound activity: PubChem, several laboratories
Most compounds without a hit are left out; they make up all but 1.4% or so of the library.
ABCB6 inh 2 = human ABCB6 transporter inhibition | fluorescence ratio to DMSO, % at 10 µM | hit rate 0.19% among 360,000 | K562-ABCB6 porphyrin accumulation, flow cytometry, 1 h; active compounds read low;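 active means fluorescence ratio to DMSO below 75%, the collection mean minus 3 SD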;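 further: signal is porphyrin accumulated inside mitochondria; 100% equals median channel fluorescence of DMSO control wells; lower ratio means ABCB6 inhibition with less porphyrin fluorescence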
TNAP inh no acc = inhibitors of human TNAP without phosphate acceptor. P05186. purified TNAP, CDP-star luminescence, 30 min. inhibition, % at 20 µM. hit rate 0.26% among 200,000;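 active means tissue-nonspecific alkaline phosphatase inhibition above about 50% at 20 µM in the single-dose screen, limit read from the data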;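 further: 0% = DMSO negative control and 100% = EDTA positive control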
CHT allo act = allosterically activates the human high affinity choline transporter; Q9GZV3; CHT-expressing cells, membrane potential dye, choline EC20; active compounds read high; LV-AA mutant CHT in HEK293 cells; B-score at 10 µM; hit rate 0.49% among 310,000;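 active means initial fluorescence not abnormally high and integrated response B-score, plate-corrected, over 3 SD above library mean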
Target sequence (Q9GZV3 whole entry, looked up): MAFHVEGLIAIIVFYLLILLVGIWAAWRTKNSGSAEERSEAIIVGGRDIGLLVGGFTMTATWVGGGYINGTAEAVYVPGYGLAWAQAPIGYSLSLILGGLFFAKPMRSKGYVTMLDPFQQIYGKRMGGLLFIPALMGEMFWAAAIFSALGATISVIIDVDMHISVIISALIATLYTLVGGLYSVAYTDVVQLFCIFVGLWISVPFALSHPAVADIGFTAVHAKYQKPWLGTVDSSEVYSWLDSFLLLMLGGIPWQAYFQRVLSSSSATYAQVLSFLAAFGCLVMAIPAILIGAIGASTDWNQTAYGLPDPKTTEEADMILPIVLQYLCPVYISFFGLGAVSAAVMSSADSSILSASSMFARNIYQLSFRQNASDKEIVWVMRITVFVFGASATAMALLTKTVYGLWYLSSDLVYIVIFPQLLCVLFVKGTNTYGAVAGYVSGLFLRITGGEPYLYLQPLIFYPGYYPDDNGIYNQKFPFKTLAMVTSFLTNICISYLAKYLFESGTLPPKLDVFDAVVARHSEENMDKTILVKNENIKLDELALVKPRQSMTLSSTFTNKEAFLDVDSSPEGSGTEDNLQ
TNAP inh hiacc = TNAP (human) inhibition, high acceptor | hit rate 0.03% among 200,000 | P05186 | inhibition, % at 20 µM | purified TNAP, CDP-star luminescence, 1 M DEA | AID 1135;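 active means over 50% inhibition of tissue-nonspecific alkaline phosphatase at 20 µM in the single-dose screen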;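 further: plate controls were DMSO wells for no effect and EDTA-quenched wells as full inhibition for full effect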
TNAP act hi DEA = activators of human TNAP at high phosphate acceptor concentration; P05186; purified TNAP, CDP-star luminescence, 1 M DEA, 30 min; active compounds read high; 0 = EDTA background, 1 = DMSO-only activity; activation factor at 20 µM; 200,000 tested, under 10 active;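 active means activation factor at least 2 at 20 µM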
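system = human TNAP | amount = enzyme diluted 1/800 final | reagent = 100 µM CDP-star substrate | signal = luminescent substrate turnover signal | dosing = one dose, 20 µM | benchmarks = EDTA negative control, DMSO positive control | measure = activation factor | timing = 30 min reaction, room temperature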
CHT block = human CHT choline transport inhibition. CHT-expressing cells, membrane potential dye, choline response; active compounds read low. B-score at 10 µM. Q9GZV3. AID 488975. hit rate 0.86% among 310,000;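 active means B-score over 3 SD under the library average, and starting fluorescence ratio not unusually high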;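 further: choline stimulus applied at its EC90 after an EC20 pre-addition; B-score computed on integrated fluorescence ratio after choline addition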
CHT inh conf = human CHT inhibition, confirmatory screen; shares compounds with CHT block; CHT-expressing cells, choline membrane potential dye; LV-to-AA substituted CHT, HEK293 cells; CHT activity remaining % of control (active compounds read low), % at 10 µM; hit rate 70% among 2,400; AID 493221;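 active means choline transporter activity left, mean of duplicates at 10 µM, below buffer-only control mean minus 3 SD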;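 further: depolarization triggered by choline at its EC90 following an EC20 pre-addition; 0% = hemicholinium-3 full block and 100% = buffer-only control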
HEK293 MPD ctr = activity in parental HEK293 cells lacking CHT; shares compounds with CHT block; membrane potential dye, choline response; active = decrease or increase beyond buffer ±3SD; membrane potential ratio readout (active if shifted either direction beyond buffer ±3SD; no single direction) at 10 µM; hit rate 4% among 2,400;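 further: parental cells lack the transporter so any hit is non-specific; ratio is peak minus trough fluorescence over baseline after EC90 choline challenge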
CHT activ conf = human CHT activation, confirmatory screen | CHT-expressing cells, membrane potential dye fluorescence (FDSS); % of choline EC20–EC90 response window; HEK293 expressing CHT LV-AA mutant; choline added at its EC20 | shares compounds with CHT allo act | AID 504833 | hit rate 91% among 2,500 | activation, % at 10 µM;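 active means primary screen active, with duplicate mean activation above negative control mean plus 3 SD, cut at about 11% in these data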
HEK293 MP dye = activity in parental HEK293 cells lacking CHT; shares compounds with CHT allo act; hit rate 62% among 2,500; ratio readout change at 10 µM, hits read low; membrane potential dye fluorescence (FDSS); measured after EC20 choline addition;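 active means duplicate-averaged ratio beyond 3 SD from buffer wells, up or down, though filed actives are nearly all decreases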
K562 vector FC = effect in K562 cells lacking ABCB6, counter-screen | shares compounds with ABCB6 inh 2 | K562 empty-vector cells, flow cytometry fluorescence, 1 h | percent response (fluorescence), % at 100 µM | 25 tested, under 10 active | AID 624484;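 active means compounds whose half-maximal effective concentration is below 100 µM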
* marks the source's active call; other numbers are inactive results; i = inactive; x = not tested or not shown; ! = not confirmed by another sample.

SMILES	ABCB6 inh 2	TNAP inh no acc	CHT allo act	TNAP inh hiacc	TNAP act hi DEA	CHT block	CHT activ conf	HEK293 MP dye	others
N=c1c2c(n(Cc3ccc(Cl)c(Cl)c3)c3c1CCC3)CCCC2	96	-6	9.6*	-3	1	i	78*	-39*
C=Cn1cc[n+](CC(=O)C(C)(C)C)c1	97	-7	i	-5	1.1	i	x	x
CCCNCC(O)Cn1c2ccccc2n2c(=O)cc(C)c(C#N)c12 (configuration not stated)	99	-12	i	-5	1	i	46*	-41*
Cc1cccc2c(=O)cc(C)n(Cc3ccccc3)c12	98	-13	i	-10	1.1	i	x	x
COc1ccc(S(=O)(=O)N2c3ccccc3OCC2C)cc1 (configuration not stated)	101	9	7.1*	2	1	i	32*	i
c1cn(-c2ccc(-c3ccnc4ncnn34)cc2)cn1	93	-4	8.5*	-6	1.1	i	41*	-40*
Cc1c(OCc2ccccc2)c(=O)ccn1Cc1ccccc1	107	-11	i	-8	1.1	i	x	x
COc1cc(-c2nnc(SCC(=O)c3ccc(C)cc3)o2)cc(OC)c1OC	112	-6	i	1	1	i	x	x
Cc1cccc(OCc2n(CC(=O)OC3CC(C)CCC3C(C)C)c3ccccc3[n+]2C)c1 (configuration not stated)	96	-2	9.3*	-6	1.1	i	41*	i
Cc1c(C)n(Cc2ccccc2)c2ncnc(NCCCN(C)C)c12	92	x	i	x	x	i	26*	-39*
COc1ccccc1NC(=O)C(C)N(C)CC(=O)Nc1cccc2ccccc12 (configuration not stated)	134	x	x	x	x	x	x	x
O=C(Nc1nnc(CCN2CCOCC2)s1)C1CCCCC1	96	-12	i	-1	1	i	x	x
CC(=O)Nc1cccc(C(=O)N/N=C/c2c[nH]c3ccccc23)c1	110	x	i	x	x	i	x	x
Cc1nnc(NC(=O)c2nc(S(=O)(=O)Cc3ccccc3)ncc2Cl)s1	113	x	i	x	x	-11*	x	x	CHT inh conf=28%*;HEK293 MPD ctr=i;K562 vector FC=214
CCc1ccc(S(=O)(=O)Nc2cc3c(cc2N2CCOCC2)n(C)c(=O)c(=O)n3C)cc1	85	x	7.2*	x	x	i	56*	-47*
COc1cccc(OC)c1OCCN1CCN(C(c2ccccc2)c2ccccc2)CC1	90	x	i	x	x	i	x	x
Cc1ccccc1/C=C/c1cccc[n+]1C	97	x	i	x	x	i	45*	-55*
COc1cc2nc(N3CCN(C(=O)c4ccco4)CC3)nc(N)c2cc1OC	103	-7	6.5*!	2	1	i	37*	-26*
CCCc1nnc(NC(=O)c2nc(S(=O)(=O)Cc3cccc(C)c3)ncc2Cl)s1	101	x	i	x	x	-5.2*	x	x	CHT inh conf=30%*;HEK293 MPD ctr=i;K562 vector FC=250
COc1ccc(OC)c(NC(=O)c2nc(S(=O)(=O)Cc3ccccc3)ncc2Cl)c1	83	x	i	x	x	i	x	x	K562 vector FC=594
COc1cc(OC)cc(C(=O)N2CCN(S(=O)(=O)c3ccc(Cl)s3)CC2)c1	96	x	x	x	x	x	x	x
O=C(Nc1ccc(Cl)cc1)NC1CCCCNC1=O (configuration not stated)	100	x	i	x	x	i	x	x
Cn1c(=O)c(=O)n(C)c2cc(N3CCCCC3)c(NS(=O)(=O)c3ccc([N+](=O)[O-])cc3)cc21	97	x	10*	x	x	i	52*	-47*
CCOc1cc(/C=C2/C(=N)N3C(=NC2=O)SN=C3S(C)(=O)=O)ccc1OC(=O)c1ccco1	105	x	i	x	x	i	x	x
Fc1ccc(Cn2nnnc2C(c2cccs2)N2CCN(C3CCCCC3)CC2)cc1 (configuration not stated)	91	-1	i	-3	1	i	40*	-25*
SMILES	ABCB6 inh 2	TNAP inh no acc	CHT allo act	TNAP inh hiacc	TNAP act hi DEA	CHT block	CHT activ conf	HEK293 MP dye	others
Cc1cccc(CC(=O)NCCS(=O)(=O)N2CCN(c3cccc(Cl)c3)CC2)c1	98	x	i	x	x	i	x	x
CCCC(=O)Nc1ccc(Cl)c(NC(=O)c2ccc([N+](=O)[O-])cc2Cl)c1	98	3	i	0	1	i	x	x
Cn1c(=O)c(=O)n(C)c2cc(N3CCOCC3)c(NS(=O)(=O)c3ccc(Br)cc3)cc21	98	x	7.1*	x	x	i	53*	-43*
CC1(C)C(=O)Nc2ccccc2N1C(=O)COC(=O)c1ccc(Cl)c(S(=O)(=O)NCc2ccccc2)c1	90	6	i	1	1	i	12*	i
Cc1nc2ccccn2c1-c1ccnc(=S)[nH]1	95	x	6.8*	x	x	i	37*	-35*
CN1CCN(Cc2cn[nH]c2-c2ccc(F)cc2F)[C@@H](c2ccccc2)C1	91	31	i	-6	1.1	i	x	x
Cc1sc2nc(SCc3ccc(C(=O)O)cc3)n(Cc3ccco3)c(=O)c2c1C	91	x	6.7*	x	x	i	32*	i
COc1ccc(OC)c(S(=O)(=O)N2CCC(C(=O)N3CCCC3)CC2)c1	101	x	i	x	x	i	x	x
CN(C)S(=O)(=O)c1ccc(Cl)c(C(=O)NC2=NCCS2)c1	97	x	i	x	x	i	x	x
O=S(=O)(c1ccccc1)N1CCN(CCc2ccccc2)CC1	99	x	i	x	x	i	x	x
Cc1nn(CCCC(=O)NCCCN2CCN(C)CC2)c(=O)c2c1sc1ccccc12	101	x	i	x	x	i	x	x
CN1CCN(c2ncc(CN3C(=O)c4ccccc4C3=O)s2)CC1	107	-15	i	-6	1.1	-5.3*	x	x	CHT inh conf=57%*;HEK293 MPD ctr=i
COc1cccc(/C=N/n2cncn2)c1OCC#N	99	-10	6.4*	-3	1	i	3	i
